Calb FLC: C. albicans growth modulation with fluconazole. actives 0.57% (n = 300,000). C. albicans CaCi-2 (fluconazole-resistant clinical isolate) + fluconazole, Alamar Blue growth, 48 h. growth inhibition, % (test concentration not listed);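 active = growth inhibition above about 58% in most replicates, limit read from the data, passing the limit was not always enough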;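 note: all wells also contain fluconazole at 8 µg/ml as a sub-toxic cotreatment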
ARFGAP1 inhibitor: inhibitors of rat ARFGAP1; Q62848; Arfgap1-stimulated ARF1 GTP hydrolysis, GDP FP detection; inhibition, % at 16.5 µM; actives 0.26% (n = 360,000); AID 651572;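 active = inhibition above a per-plate limit, mean inhibition of low control wells plus 3 SD, cut at about 25% in these data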
Target sequence (Q62848 1-136 limits assumed): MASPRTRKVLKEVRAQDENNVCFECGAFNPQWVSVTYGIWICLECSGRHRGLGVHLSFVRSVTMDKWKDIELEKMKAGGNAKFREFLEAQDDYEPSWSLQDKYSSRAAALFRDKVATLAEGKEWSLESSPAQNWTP
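Assay system: Rat Arfgap1 GAP domain (His6, aa 1-136), purified enzyme | Buffer or medium: HEPES 25 mM pH 7.5, NaCl 150 mM, MgCl2, DTT | Schedule: GTP hydrolysis reaction 2 h at 25 °C | Signal: FP of antibody-bound GDP Alexa 633 tracer, ex 620/em 688 nm | Measure: Percent inhibition of Arfgap1-stimulated GTP hydrolysis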
SKKanGAS inh: inhibitors of SKKanGAS S. pyogenes growth in kanamycin (SK-promoter or general growth effect); BacTiter-Glo, 6 h; inhibition, % at 7.5 µM; actives 1.3% (n = 300,000);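 active = mean replicate score, as percent of positive control median, at least 50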;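 note: strain carries kanamycin resistance gene driven by streptokinase promoter and grows in 40 µg/ml kanamycin; loss of luminescence reflects streptokinase promoter inhibition or plain growth inhibition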
ASAP1 GAP inh: ASAP1 ArfGAP inhibition; Q9ULH1; ASAP1-stimulated ARF1 GTP hydrolysis, GDP FP detection; inhibition, % at 16.5 µM; actives 0.19% (n = 360,000); AID 624377; in the data active = inhibition above about 25%
Target sequence (Q9ULH1 325-724 limits assumed): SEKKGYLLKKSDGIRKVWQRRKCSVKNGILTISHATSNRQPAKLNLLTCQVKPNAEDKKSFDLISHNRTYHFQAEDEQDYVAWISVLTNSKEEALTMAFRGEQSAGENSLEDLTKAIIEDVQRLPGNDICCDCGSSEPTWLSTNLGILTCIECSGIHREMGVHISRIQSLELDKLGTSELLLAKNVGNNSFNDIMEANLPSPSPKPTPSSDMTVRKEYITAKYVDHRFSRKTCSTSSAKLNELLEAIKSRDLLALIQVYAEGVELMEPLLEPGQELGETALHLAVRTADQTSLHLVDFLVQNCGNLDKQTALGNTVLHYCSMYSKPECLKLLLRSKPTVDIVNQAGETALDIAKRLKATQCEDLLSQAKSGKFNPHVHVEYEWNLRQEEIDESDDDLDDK
sPLA2-III inh: Inhibits HGIII-sPLA2 liposome hydrolysis, primary screen; QFRET BODIPY PC-A2 liposome hydrolysis, fluorescence; inhibition, % at 12.2 µM; actives 0.56% (n = 370,000); AID 743126;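 active = inhibition above mean plus 3 SD of compounds lying within the high and low control bounds, cut at about 19% in these data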
Each line names hits and unclear results; the compound was inactive in the other large screens. Shown are actives, neighbours in structure and some others; about 2.3% of the full set was active somewhere.

Cn1nnnc1SCC1=C(C(=O)O)N2C(=O)C(NC(=O)C3CC3c3ccccc3)C2SC1 (centres undefined)	SKKanGAS inh 100.8
COc1ccc(C(=O)NN/C(C)=C/C(=O)C(F)(F)C(F)(F)C(F)(F)F)cc1	Calb FLC 94.4
COc1ccc(C=NN(C)C(=O)Nc2cccc(Cl)c2)cc1OC	none (no result: Calb FLC, SKKanGAS inh)
COc1c(Cl)cc(C(=O)NN)cc1Cl	none
C[C@@H]1CN([C@@H](C)CO)C(=O)CCCn2cc(nn2)CO[C@H]1CN(C)C(=O)c1ccncc1	none (no result: Calb FLC, SKKanGAS inh)
CCCCOCCCNC(=O)C[C@H]1C[C@@]2(C(=O)OC)C(=C[C@H](C(C)C)O[C@@H]2C2CC2)N(CCC2=CCCCC2)C1=O	none (no result: Calb FLC, ARFGAP1 inhibitor, SKKanGAS inh, ASAP1 GAP inh)
CN1C[C@@H]2C(c3ccccc3)C3(c4ccccc4)CC2(C3)[C@H]1c1ccccc1 (some centres undefined)	Calb FLC 109.6
COC(=O)c1c(C)[nH]c(C(=O)OCC(=O)N(CC(C)C)c2c(N)n(Cc3ccccc3)c(=O)[nH]c2=O)c1C	SKKanGAS inh 67.3
CC(C)CCNCC(=O)NC(c1ccccc1)c1ccccc1	Calb FLC 114.8 (no result: SKKanGAS inh)
O=C(Nc1ccc(F)c(Cl)c1)NC1CC1	Calb FLC 83
Cc1ccc(COc2ccccc2-c2cc(C(=O)N/N=C/c3cccnc3)[nH]n2)cc1	SKKanGAS inh 63
CCCC(C)C(=O)NC1CCCCN(C)C1=O (centres undefined)	none (no result: Calb FLC, SKKanGAS inh)
Cn1c(Cl)c(/C=N/OC(=O)c2ccc(Cl)cc2)c2ccccc21	none
O=C(NC(=S)N1CCN(c2c(Cl)cccc2[N+](=O)[O-])CC1)c1cccs1	SKKanGAS inh 76
Cc1ccc(C(=O)N2CCC(Oc3cccnc3)CC2)cc1	none (no result: Calb FLC, ARFGAP1 inhibitor, SKKanGAS inh, ASAP1 GAP inh)
CN(c1ccccc1)S(=O)(=O)c1ccc(NC(=O)c2ccccc2)cc1	none
CC(C)/C(=N\NC(=O)Nc1ccccc1)c1ccccc1	none
Cc1cccc(N=Nc2c(C)nn(-c3ccccc3)c2N)c1C	SKKanGAS inh 57
COc1ccc(C#Cc2c(-c3ccsc3)oc3ccc(N4CCOCC4)cc23)cc1	none
CC(C)CC(=NNC(=O)c1ccncc1)c1cc(Cl)ccc1O	sPLA2-III inh 21 (no result: Calb FLC, SKKanGAS inh)
CC(C)OC(=O)C(=O)NNc1ccccc1	Calb FLC 129
O=C(NCCCN1CCN(c2ccc(F)cc2)CC1)Nc1ccc(Cl)cc1	none (no result: Calb FLC, ARFGAP1 inhibitor, SKKanGAS inh, ASAP1 GAP inh)
N/C(CSc1ccc(Cl)cc1)=N\S(=O)(=O)c1ccc(Cl)cc1	none
COC(=O)c1c(NC(NC(=O)C(C)(C)C)C(Cl)(Cl)Cl)sc2c1CCC2 (centres undefined)	SKKanGAS inh 59
Cc1ccc(NC(=O)CNC(=O)c2ccc(Oc3ccccc3)cc2)nc1	Calb FLC 89
Cn1cc(/C=N/Nc2ccccc2)c2ccccc21	Calb FLC 101.3
CC(=O)Nc1nc2ccccc2n1CCOc1ccccc1Cl	none
Cn1c(N2CCOCC2)c(/C=N/O)c2ccccc21	none
O=c1[nH]n2c(C(F)(F)F)cc(C3CC3)nc2c1N=Nc1ccccc1	Calb FLC 88.4
O=C(Cn1nc(-c2ccccc2)ccc1=O)NCCc1cccc(F)c1	none (no result: Calb FLC, ARFGAP1 inhibitor, SKKanGAS inh, ASAP1 GAP inh)
C=CCN(C)CC#Cc1ccc(F)cc1	none (no result: Calb FLC, ARFGAP1 inhibitor, SKKanGAS inh, ASAP1 GAP inh)
N#Cc1ccc(OCC(=O)Nc2ccncc2)cc1	none
COc1ccc(NC(=S)N=Nc2c(O)[nH]c3ccccc23)cc1	SKKanGAS inh 95
Fc1ccc(N/N=C/c2cccnc2)c(F)c1	Calb FLC 112.0
O=C1NC(=S)S/C1=C\c1cc2ccccc2nc1N1CCCCC1	none
O=c1[nH]c(-c2ccccn2)nc2sc(-c3ccccc3)cc12	SKKanGAS inh 96
Cc1cccc(CCNC(=O)c2ccc3c(c2)ncn3C2CCCCC2)c1	none (no result: Calb FLC, ARFGAP1 inhibitor, SKKanGAS inh, ASAP1 GAP inh)
C[C@H]1COc2c(C3(N)CC3)c(F)cc3c(=O)c(C(=O)O)cn1c23	SKKanGAS inh 66 (no result: Calb FLC, ARFGAP1 inhibitor, ASAP1 GAP inh, sPLA2-III inh)
CCCCCCSc1cccc(-c2nc3ccc(C)cn3c2NC2CCCCC2)c1	none
COc1cccc(NC(=O)N2CC[C@@H]3[C@H]2c2cc(-c4cccc(C#N)c4)ccc2N(C)[C@@H]3CO)c1	none (no result: Calb FLC, ARFGAP1 inhibitor, SKKanGAS inh, ASAP1 GAP inh)
